Keap1-Nrf2 PPI: Keap1-Nrf2 (human) interaction inhibition; 340,000 compounds, 0.15% hits; inhibition, % at 9.4 µM; AID 504523; Keap1 Kelch-Nrf2 peptide fluorescence polarization, 1536-well; in the data active = inhibition above about 12%;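 also: human Keap1 Kelch domain with fluorescein labeled Nrf2 9mer peptide probe; 0% = neutral control wells and 100% = peptide positive control; higher means more block of Keap1 binding to Nrf2 peptide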
Target sequence (Q14145 whole entry, looked up, the tested form may be a part): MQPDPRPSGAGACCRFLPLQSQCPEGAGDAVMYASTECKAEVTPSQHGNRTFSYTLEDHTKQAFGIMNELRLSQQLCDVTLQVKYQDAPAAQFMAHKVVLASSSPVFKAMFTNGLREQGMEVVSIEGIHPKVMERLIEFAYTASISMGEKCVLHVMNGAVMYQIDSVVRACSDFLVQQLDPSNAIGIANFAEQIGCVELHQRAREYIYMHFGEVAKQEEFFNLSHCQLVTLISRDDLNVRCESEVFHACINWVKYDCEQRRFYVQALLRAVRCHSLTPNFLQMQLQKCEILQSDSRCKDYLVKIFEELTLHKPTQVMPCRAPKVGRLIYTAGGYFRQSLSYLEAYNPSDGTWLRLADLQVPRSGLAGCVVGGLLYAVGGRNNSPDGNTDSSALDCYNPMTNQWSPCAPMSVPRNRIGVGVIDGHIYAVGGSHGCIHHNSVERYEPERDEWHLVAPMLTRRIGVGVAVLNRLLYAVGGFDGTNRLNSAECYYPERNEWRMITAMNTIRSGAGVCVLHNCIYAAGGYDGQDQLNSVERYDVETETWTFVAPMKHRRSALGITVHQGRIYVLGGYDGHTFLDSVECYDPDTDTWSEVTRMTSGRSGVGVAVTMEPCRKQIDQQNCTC
miR122 inh: inhibitors of miR-122 in Huh7 cells; activation (reporter increase), % at 12.5 µM; 340,000 compounds, 0.3% hits; Huh7 miR-122 Renilla luciferase sensor, 48 h; neutral wells = 0, positive control = 100; AID 602342;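 active = mean replicate activation score at least 90 and every replicate individually at or above 90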;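 also: higher luciferase means less miR-122 activity so hits act as miR-122 inhibitors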
C-LANA FP: inhibitors of KSHV LANA C-terminal domain DNA binding; MBP-C-LANA/FAM-LBS DNA binding, fluorescence polarization; inhibition, % at 9 µM; 340,000 compounds, 0.078% hits; AID 504423;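 active = highest replicate inhibition at or above 60% at 9 µM, even if other replicates fall short; inactive = all replicates below 60% inhibition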;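 also: 0% = neutral control wells and 100% = 4 µM acridine orange control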
CAL PDZ FP-1: human CAL PDZ-peptide interaction inhibition; Q9HD26; purified CAL PDZ, TMR-peptide fluorescence polarization, 1 h; inhibition, % at 20 µM; 330,000 compounds, 0.02% hits; AID 504414;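 active = highest replicate inhibition of at least 40%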;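 also: plate controls were DMSO neutral control wells for no effect and unlabeled competitor peptide control wells for full effect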
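material = purified tagged CAL PDZ domain construct (CerCALP) | buffer or medium = sodium phosphate/NaCl buffer pH 7.4 with TCEP, IgG, Thesit | reagent = TMR-labelled reporter peptide T*-PRC34 bound in PDZ groove | incubation = 1 h room-temperature incubation prior to read | measured by = fluorescence polarization (mP) | evaluation = percent inhibition from loss of millipolarization | control set = unlabelled peptide and DMSO controls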
CAL PDZ FP-2: blocks peptide binding to the human CAL PDZ domain; Q9HD26; purified CAL PDZ, TMR-peptide fluorescence polarization, 1 h; inhibition, % at 24.9 µM; 300,000 compounds, 0.92% hits; AID 602252;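 active = mean inhibition of at least 30% with at least half of replicates also reaching 30%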;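 also: 0% = DMSO neutral control and 100% = excess unlabeled competitor peptide PRC23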
Numbers without * were called inactive; / = no result shown; + = active, no number; [ ] = dose if it differs, or a comment. Hits are enriched below; roughly 1.1% of the tested compounds scored in any of these assays.

SMILES	Keap1-Nrf2 PPI	miR122 inh	C-LANA FP	CAL PDZ FP-1	CAL PDZ FP-2
C[C@@H]1CN([C@H](C)CO)C(=O)c2cc(/C=C/c3ccccc3)cnc2O[C@H]1CN(C)C(=O)CN(C)C	/	-3[16.7 µM]	/	/	/
COCC(=O)Nc1ccc2c(c1)C(=O)N(C)[C@H]1CC[C@H](CC(=O)NCc3ccccc3)O[C@H]1CO2	/	5[16.7 µM]	/	/	/
COc1ccc(-c2nn(CCC#N)cc2/C=N/O)cc1OC	-2	/	-3	9	58*
COc1ccc2c(c1)C(C)=CC(C)(C)N2S(=O)(=O)c1ccc(Br)cc1	-3	114*	-1	-1	4
Cc1cc(C(=O)COc2ccccc2Cl)c(C)n1-c1ccc2c(c1)OCO2	-1	/	0	-1	45*
COC(=O)[C@H]1[C@H](CO)[C@H]2Cn3c(ccc(-c4ccccc4F)c3=O)[C@H]2N1CC1CCCC1	/	7[16.7 µM]	/	/	/
O=C(C[C@H]1CC[C@H]2[C@@H](COC[C@@H](O)CN2CC2CCOCC2)O1)NCC1CC1	/	-2[16.7 µM]	/	/	/
O=C(NC1CCC1)[C@H]1[C@H](CO)[C@H]2Cn3c(ccc(-c4ccncc4)c3=O)[C@@H]1N2CC1CC1	/	7[16.7 µM]	/	/	/
COc1ccc(OC)c(NC(=O)C2CC(C)=C(C)CC2C(=O)O)c1 (configuration not stated)	0	2	-1	0	43*
C[C@H](CO)N1C[C@H](C)[C@H](CN(C)Cc2ccc(C(=O)Nc3ccccc3N)cc2)Oc2ccc(NC(=O)Nc3ccc(F)cc3)cc2CC1=O	/	267*[16.7 µM]	/	/	/
O=C(NCc1cccnc1)/C(=C/c1ccc(-c2cccc(C(F)(F)F)c2)o1)NC(=O)c1ccccc1	-3	21	-1	32	42*
C[C@H](CO)N1C[C@H](C)[C@@H](CN(C)C(=O)NC2CCCCC2)Oc2ccc(NC(=O)Nc3ccc(F)cc3)cc2C1=O	/	-1[16.7 µM]	/	/	/
CSc1ccccc1NC(=O)CN1CCN(S(=O)(=O)c2ccccc2[N+](=O)[O-])CC1	0	6	-1	-1	+
O=C(NCC[C@H]1CC[C@H](NS(=O)(=O)c2ccccc2)[C@@H](CO)O1)c1cc(Cl)cc(Cl)c1	/	-19[16.7 µM]	/	/	/
O=C(COC(=O)c1cccs1)Nc1cccc(S(=O)(=O)NC2=NCCCCC2)c1	0	/	0	-1	-3
C[C@@H]1CCCCO[C@H](CN(C)S(C)(=O)=O)[C@H](C)CN([C@@H](C)CO)C(=O)c2cc(N(C)C)ccc2O1	/	3[16.7 µM]	/	/	/
O=C(CNCc1ccccc1Cl)Nc1cc(S(=O)(=O)N2CCOCC2)ccc1Cl	-4	/	2	-1	-2
CNC[C@@H]1OCCCC[C@@H](C)Oc2ccc(NS(=O)(=O)c3ccccc3)cc2C(=O)N([C@H](C)CO)C[C@H]1C	/	2[16.7 µM]	/	/	/
CC(C)NC(=O)N(C)C[C@H]1Oc2ccc(NS(=O)(=O)c3ccccc3)cc2CC(=O)N([C@H](C)CO)C[C@@H]1C	/	2[16.7 µM]	/	/	/
CCC(C)NC(=S)Nc1ccccc1 (configuration not stated)	2	/	-1	0	75*
O=C(C[C@@H]1CC[C@H]2[C@@H](COC[C@@H](O)CN2C(=O)c2ccc(F)cc2)O1)Nc1nccs1	/	0[16.7 µM]	/	/	/
C[C@H]1CN([C@@H](C)CO)C(=O)Cc2cc(NC(=O)C3CCCCC3)ccc2O[C@H]1CN(C)C(=O)Nc1ccccc1	/	7[16.7 µM]	/	/	/
C[C@@H](NC(=O)[C@@H]1[C@@H](CO)[C@@H]2Cn3c(cccc3=O)[C@H]1N2C(=O)C1CCCC1)c1ccccc1	/	4[16.7 µM]	/	/	/
Cn1cnc(S(=O)(=O)N2C[C@@H](O)COC[C@@H]3O[C@H](CC(=O)NC4Cc5ccccc5C4)CC[C@H]32)c1	/	-2[16.7 µM]	/	/	/
COCCOC(=O)c1c(C)nc(SCC(=O)Nc2cccc3ccccc23)c(C#N)c1-c1ccco1	-2	-6	0	0	-1
SMILES	Keap1-Nrf2 PPI	miR122 inh	C-LANA FP	CAL PDZ FP-1	CAL PDZ FP-2
Cc1ccc(S(=O)(=O)Nc2ccc3c(c2)C(=O)N([C@@H](C)CO)C[C@H](C)[C@H](CN(C)C(=O)Nc2ccc(F)cc2)OCCCC[C@@H](C)O3)cc1	/	94*[16.7 µM]	/	/	/
COCC(=O)Nc1ccc2c(c1)C(=O)N(C)C[C@@H](OC)[C@H](C)CN(C(=O)c1cnccn1)[C@@H](C)CO2	/	0[16.7 µM]	/	/	/
COCC#Cc1ccc2c(c1)O[C@@H](CN(C)Cc1ccccc1F)[C@H](C)CN([C@H](C)CO)S2(=O)=O	/	0[16.7 µM]	/	/	/
C[C@@H]1CN([C@H](C)CO)C(=O)Cc2cc(NS(=O)(=O)c3cccs3)ccc2O[C@@H]1CN(C)C(=O)NC1CCCCC1	/	3[16.7 µM]	/	/	/
CN(CC(=O)NCc1ccc(F)cc1)CC(=O)Nc1ccc(Cl)c(C(F)(F)F)c1	8	-7	-1	0	/
CN(CCOc1ccccc1)C(=O)c1cc([N+](=O)[O-])ccc1N1CCOCC1	-3	/	-1	-1	33*
CN(C)S(=O)(=O)n1cc(/C=C(\NC(=O)c2ccccc2Cl)C(=O)NCCCn2ccnc2)c2ccccc21	1	125*	1	-3	-1
CSc1ccccc1C(=O)NCCCn1ccnc1	2	-10	0	17	61*
CC(C)C1Cc2c(sc3c2c(=O)n(-c2ccccc2)c2n[nH]c(=S)n32)CO1 (configuration not stated)	-5	/	0	-1	+
COc1ccc(Nc2nc3ccccc3nc2NS(=O)(=O)c2cccs2)cc1	4	0	14	-2	48*
Cc1ccc(C2OC34CCCCCC3C(C#N)(C(=N)O4)C2(C#N)C#N)cc1 (configuration not stated)	-2	/	-2	0	-5
Cc1cc(C(=O)NCC2COc3ccccc3O2)c2ccccc2n1 (configuration not stated)	-6	/	-2	-2	62*
COc1ccc2[nH]c(=O)c(CN(C(=O)c3cccnc3)c3ccc(C)cc3C)cc2c1	0	3	-2	-1	34*
Cc1ccc(S(=O)(=O)N(C)C)cc1NC(=S)N1CCc2ccccc21	-3	1	0	-2	49*
Nc1ccc(NC(=O)c2ccc(C(=O)Nc3ccc(N)cc3)cc2)cc1	7	-10	0	-1	-6
C[C@H]1CN([C@@H](C)CO)S(=O)(=O)c2ccc(/C=C/c3ccccc3)cc2O[C@@H]1CN(C)Cc1cncnc1	/	17[16.7 µM]	/	/	/
CC(C)Sc1nnc(NC(=O)c2ccco2)s1	-3	/	-2	8	56*
CC/C(=N\NC(=O)c1ccc2c(c1)OCO2)C12CC3CC(CC(C3)C1)C2	-6	181*	1	-1	-1
COCC(=O)Nc1ccc2c(c1)C(=O)N(C)C[C@@H](OC)[C@H](C)CN(C(=O)NC(C)C)[C@@H](C)CO2	/	5[16.7 µM]	/	/	/
COc1ccc(OC)c(-c2csc(NC(=O)Cc3ccccc3OC)n2)c1	-5	27	-1	-3	-1
COc1ccc(-c2ncc(CN3CCN(CCC(C)C)C(CCO)C3)cn2)cc1 (configuration not stated)	-2	0	0	-2	93*
COc1ccc(CCNC(=O)Cn2c(=O)n(-c3ccc(F)cc3F)c(=O)c3sccc32)cc1OC	4	72	2	/	32*
Cn1c(=O)c(=O)n(C)c2cc(N3CCOCC3)c(NS(=O)(=O)c3ccc(Br)cc3)cc21	0	-3	1	0	-3
Cc1ccc(S(=O)(=O)Nc2ccc3c(c2)CC(=O)N([C@@H](C)CO)C[C@H](C)[C@H](CN(C)C(=O)Nc2cccc4ccccc24)O3)cc1	/	9[16.7 µM]	/	/	/
Cc1cc(C(=O)Nc2cccc3c2O[C@H](CN(C)Cc2ccc(C(F)(F)F)cc2)[C@@H](C)CN([C@@H](C)CO)C3=O)n(C)n1	/	82[16.7 µM]	/	/	/

Assay outcomes deposited in PubChem BioAssay by Broad Institute.
